These results are taken from article PMC3462166 (Journal of the American Chemical Society, 2012).

Values joined by “and” are separate entries in the source; they are usually repeats but may differ in a detail not shown here. Equal values may be shown once.

The subject of experiment [1] is Sn. The conditions noted are these: natural ligand in a comparable assay; cited from earlier work.
The target of the next experiment is murine Sn (Mus musculus, UniProt Q62230). The conditions noted are these: inhibition of mSn-Fc chimera binding to natural-ligand beads; triplicate, ± SD. In a few lines:
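Magnetic beads coated with Neu5Acα2-3Galβ1-4GlcNAc were bound by murine sialoadhesin-Fc chimera in the presence of serial dilutions of competitor (9-N-acyl sialoside analogs). Displacement of bead-bound chimera was read by flow cytometry, and IC50 was taken as the concentration needed to displace the bound chimera. Titrations were run in triplicate, with SD from three independent measurements.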

For another experiment, the system named is Sn expressing cells. The conditions noted are these: liposomes decorated with the ligand; cited from earlier work.
The subject of experiment [2] is Sn. Particulars: liposomes decorated with the ligand; cited from earlier work.
For experiment [3], the system named is CD22 (Siglec-2) on B cells. Particulars: ligand targeting chemotherapeutic loaded liposomes; cited from earlier work.

Chain of murine Sn (Q62230 20-136 limits assumed): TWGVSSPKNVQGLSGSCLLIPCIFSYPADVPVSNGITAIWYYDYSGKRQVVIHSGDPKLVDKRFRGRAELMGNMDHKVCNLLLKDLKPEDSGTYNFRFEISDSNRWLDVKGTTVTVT

As to Neu5Acα2-3Galβ1-4GlcNAc, the IC50 in the experiment on Sn [1] is 1300 µM.

With `CC(=O)NC1C(O)OC(CO)C(OC2OC(CO)C(O)C(OC3(C(=O)O)CC(O)C(NC(C)=O)C(C(O)C(O)CNC(=O)c4ccc(-c5ccccc5)cc4)O3)C2O)C1O` (stereo not drawn) [Compound 1, 9-N-biphenylcarbamoyl-Neu5Acα2-3Galβ1-4GlcNAc], the IC50 on murine Sn was 4.8 µM and 4.82 µM. Also, the “targeting of Sn expressing cells in vitro” value in the experiment with Sn expressing cells is recorded as “capable of targeting Sn expressing cells in vitro”. Moreover, in the experiment on Sn [2], the “selectivity for in vivo targeting” value is reported as “not sufficiently selective”.

With “9-N-biphenylcarbamoyl-Neu5Acα2-6Galβ1-4GlcNAc [6′-^BPCNeu5Ac]”, in experiment [3], the “survival in murine model of human B cell lymphoma” value was “prolong life”.

`CC(=O)NC1C(O)OC(CO)C(OC2OC(CO)C(O)C(OC3(C(=O)O)CC(O)C(NC(C)=O)C(C(O)C(O)CNC(=O)c4cc5c(s4)-c4ccccc4OC5)O3)C2O)C1O` (stereo not drawn) [Compound 2, 9-N-(4H-thieno[3,2-c]chromene-2-carbamoyl)-Neu5Acα 2-3Galβ1-4GlcNAc] had an IC50 on murine Sn of 0.38 ± 0.04 µM.

What is called IC50 is the point on the concentration scale where inhibition reaches its midpoint.
